The subject of data set [1] is S. aureus USA300.
The test system of data set [2] is S. aureus USA300. As to the kind of experiment: Membrane permeation, propidium iodide probe. As to conditions: peptides at 3.1 μM; antibiotics at their MIC values. In kind it is cell-based, Staphylococcus aureus. The essentials:
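Serially diluted test compound was combined with propidium iodide (20 μM) and bacteria in TSB at final OD600 ~0.1. Incubated at 37°C with shaking at 100 rpm. Fluorescence (ex 584 nm, em 620 nm) was read every 5 min for 2 h. Each condition was run in duplicate.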

The next data set has as its system fungal protease K. As to conditions: cited from earlier work.
Another data set has as its system chymotrypsin. As to conditions: cited from earlier work.
[3] abbreviates: S. aureus USA300, MIC values used in Figure 9B.

Where two headings read alike, the source gives them in different places.

As to `CCCCCCCCCC(=O)N[C@@H](Cc1c[nH]c2ccccc12)C(=O)N[C@H](CC(N)=O)C(=O)N[C@@H](CC(=O)O)C(=O)N[C@@H]1C(=O)NCC(=O)N[C@@H](CCCN)C(=O)N[C@@H](CC(=O)O)C(=O)N[C@H](C)C(=O)N[C@@H](CC(=O)O)C(=O)NCC(=O)N[C@H](CO)C(=O)N[C@@H]([C@H](C)CC(=O)O)C(=O)N[C@@H](CC(=O)c2ccccc2N)C(=O)O[C@@H]1C` [daptomycin], in the data set with S. aureus USA300 [1] (USA300, 20 h), the MIC of antibiotics turned out to be 0.78 µM. Regarding `CO[C@H]1/C=C/O[C@@]2(C)Oc3c(C)c(O)c4c(O)c(cc(O)c4c3C2=O)NC(=O)/C(C)=C\C=C\[C@H](C)[C@H](O)[C@@H](C)[C@@H](O)[C@@H](C)[C@H](OC(C)=O)[C@@H]1C` [rifamycin], the “membrane permeation of S. aureus USA300 (PI fluorescence)” value with S. aureus USA300 [2] was “no membrane permeation”. For the same compound, the MIC of antibiotics with S. aureus USA300 [1] (setting [3]) amounted to 0.2 µM. Take `CN[C@H](CC(C)C)C(=O)N[C@H]1C(=O)N[C@@H](CC(N)=O)C(=O)N[C@H]2C(=O)N[C@H]3C(=O)N[C@H](C(=O)N[C@H](C(=O)O)c4cc(O)cc(O)c4-c4cc3ccc4O)[C@H](O)c3ccc(c(Cl)c3)Oc3cc2cc(c3O[C@@H]2O[C@H](CO)[C@@H](O)[C@H](O)[C@H]2O[C@H]2C[C@](C)(N)[C@H](O)[C@H](C)O2)Oc2ccc(cc2Cl)[C@H]1O` [vancomycin]: the “membrane permeation of S. aureus USA300 (PI fluorescence)” value in the data set with S. aureus USA300 [2] is recorded as “no membrane permeation”. For the same compound, in the data set on S. aureus USA300 [1] (setting [3]), the MIC of antibiotics stood at 0.78 µM. Turning to “GF-17: synthetic peptide of LL-37 residues 17–32 plus an extra N-terminal glycine (FKRIVQRIKDFLRNLV; extra N-terminal glycine)”, the “resistance to fungal protease K” value with fungal protease K is given as “but not GF-17, is resistant”. For the same compound, in the data set with chymotrypsin, the resistance to chymotrypsin result is listed as “but not GF-17, is resistant”.

These data come from article PMC6379907 (Advanced biosystems, 2018).
